PMC3897123 (MedChemComm, 2013)
Each block holds one compound with its values, some of them ahead of it.

Columns and labels:
[1] = biological target: T1, Nox1 (Homo sapiens, UniProt Q9Y5S8); format: cell-based; settings: for Nox1 activity (in words): summary of Table 1
T1 sequence (Q9Y5S8 1-564): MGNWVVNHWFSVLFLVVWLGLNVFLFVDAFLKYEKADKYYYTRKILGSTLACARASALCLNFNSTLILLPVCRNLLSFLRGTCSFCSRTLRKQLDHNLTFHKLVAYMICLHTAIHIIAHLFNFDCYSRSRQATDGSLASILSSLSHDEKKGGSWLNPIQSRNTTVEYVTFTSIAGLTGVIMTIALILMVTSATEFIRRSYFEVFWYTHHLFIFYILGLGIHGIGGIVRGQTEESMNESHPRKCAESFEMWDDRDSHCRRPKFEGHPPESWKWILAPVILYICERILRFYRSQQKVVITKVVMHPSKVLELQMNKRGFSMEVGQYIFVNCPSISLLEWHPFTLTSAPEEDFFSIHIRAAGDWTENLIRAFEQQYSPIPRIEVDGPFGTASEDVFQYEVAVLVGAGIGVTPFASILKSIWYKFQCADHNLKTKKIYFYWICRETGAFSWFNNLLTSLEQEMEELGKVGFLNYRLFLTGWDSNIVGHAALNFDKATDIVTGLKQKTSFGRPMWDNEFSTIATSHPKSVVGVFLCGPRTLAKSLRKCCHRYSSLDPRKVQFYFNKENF
T1 sequence (P13498 2-195 partner limits assumed): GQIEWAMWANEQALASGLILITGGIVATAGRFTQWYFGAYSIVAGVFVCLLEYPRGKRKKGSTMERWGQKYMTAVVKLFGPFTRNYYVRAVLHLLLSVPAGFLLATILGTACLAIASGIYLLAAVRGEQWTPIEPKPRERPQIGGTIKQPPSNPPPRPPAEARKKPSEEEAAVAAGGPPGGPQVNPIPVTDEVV

[2] = biological target: T2, Nox4 (Homo sapiens, UniProt Q9NPH5); assay: Amplex Red assay of constitutive Nox4 activity; format: cell-based; settings: for Nox4 activity (in words): Amplex Red, COS-Nox4 cells
T2 sequence (Q9NPH5 1-578): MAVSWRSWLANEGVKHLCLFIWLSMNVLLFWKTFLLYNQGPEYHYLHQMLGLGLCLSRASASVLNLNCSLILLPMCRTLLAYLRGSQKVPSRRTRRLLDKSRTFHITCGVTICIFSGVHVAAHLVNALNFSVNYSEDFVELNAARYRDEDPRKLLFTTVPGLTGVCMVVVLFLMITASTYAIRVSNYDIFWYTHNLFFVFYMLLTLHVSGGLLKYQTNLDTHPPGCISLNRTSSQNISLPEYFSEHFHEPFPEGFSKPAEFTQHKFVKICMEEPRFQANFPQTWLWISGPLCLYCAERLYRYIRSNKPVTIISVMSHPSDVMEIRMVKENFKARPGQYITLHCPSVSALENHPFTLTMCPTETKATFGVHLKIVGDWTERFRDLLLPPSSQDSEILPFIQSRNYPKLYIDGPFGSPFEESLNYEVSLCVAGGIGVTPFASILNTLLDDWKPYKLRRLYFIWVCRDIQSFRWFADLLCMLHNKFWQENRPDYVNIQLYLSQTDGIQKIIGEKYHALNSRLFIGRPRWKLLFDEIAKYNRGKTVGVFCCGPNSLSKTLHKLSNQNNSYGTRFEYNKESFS
T2 sequence (P13498 2-195 partner limits assumed): T1 sequence (P13498 2-195 partner limits assumed)
How it was run: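 Transiently transfected COS-Nox4 cells, unstimulated (constitutive activity), pretreated with various test compound concentrations for 15 min. The initial rate of H2O2 production is read by Amplex Red fluorescence. Results are given as % of vehicle control, mean ± SEM of 3–7 independent experiments; IC50 comes from the concentration–response curve.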

[3] = biological target: T3, Nox2 (Homo sapiens, UniProt P04839); assay: Amplex Red assay of ROS generation in whole COS-Nox2 cells; format: cell-based
T3 sequence (P04839 2-570 limits assumed): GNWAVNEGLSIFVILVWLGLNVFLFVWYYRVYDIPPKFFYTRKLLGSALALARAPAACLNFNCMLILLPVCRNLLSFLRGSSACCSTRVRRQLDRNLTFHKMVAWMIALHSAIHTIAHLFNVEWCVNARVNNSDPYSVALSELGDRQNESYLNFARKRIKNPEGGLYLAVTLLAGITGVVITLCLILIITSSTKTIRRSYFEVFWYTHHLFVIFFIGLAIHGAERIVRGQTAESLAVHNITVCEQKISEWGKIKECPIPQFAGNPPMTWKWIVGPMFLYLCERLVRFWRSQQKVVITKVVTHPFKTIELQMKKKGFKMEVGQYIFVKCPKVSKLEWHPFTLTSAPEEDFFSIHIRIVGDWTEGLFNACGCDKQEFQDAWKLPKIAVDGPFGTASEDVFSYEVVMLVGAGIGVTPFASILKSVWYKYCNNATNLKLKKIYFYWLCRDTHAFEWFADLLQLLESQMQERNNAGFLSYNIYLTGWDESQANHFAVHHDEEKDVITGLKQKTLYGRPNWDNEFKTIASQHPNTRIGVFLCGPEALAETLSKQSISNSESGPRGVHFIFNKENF
T3 sequence (P13498 2-195 partner limits assumed): T1 sequence (P13498 2-195 partner limits assumed)
How it was run: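 Whole COS-Nox2 cells stimulated with 5 μM PMA, with SOD added to convert O2•− to H2O2. H2O2 is read by Amplex Red fluorescence across a concentration range of test compound. Activity is expressed as % of vehicle control, as mean ± SEM of 3–7 independent experiments; IC50 is derived from the concentration–response curve.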

[4] = biological target: T3, Nox2; assay: L-012 chemiluminescence assay of O2•− generation in whole COS-Nox2 cells; format: cell-based
How it was run: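 Stable Nox2-transfected COS cells, stimulated with 5 μM PMA; O2•− is detected by L-012 chemiluminescence. The primary screen of library compounds ran at 100, 50, 25 and 12.5 μM. Follow-up concentration–response data are expressed as % of vehicle control (mean ± SEM of 3–7 independent experiments), and IC50 is extrapolated from the curve slope.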

[5] = biological target: T4, Nox5 (Homo sapiens, UniProt Q96PH1); assay: L-012 assay of Nox5 activity in HEK-Nox5 cells; format: cell-based; settings: summary of Table 1
T4 sequence (Q96PH1 1-765): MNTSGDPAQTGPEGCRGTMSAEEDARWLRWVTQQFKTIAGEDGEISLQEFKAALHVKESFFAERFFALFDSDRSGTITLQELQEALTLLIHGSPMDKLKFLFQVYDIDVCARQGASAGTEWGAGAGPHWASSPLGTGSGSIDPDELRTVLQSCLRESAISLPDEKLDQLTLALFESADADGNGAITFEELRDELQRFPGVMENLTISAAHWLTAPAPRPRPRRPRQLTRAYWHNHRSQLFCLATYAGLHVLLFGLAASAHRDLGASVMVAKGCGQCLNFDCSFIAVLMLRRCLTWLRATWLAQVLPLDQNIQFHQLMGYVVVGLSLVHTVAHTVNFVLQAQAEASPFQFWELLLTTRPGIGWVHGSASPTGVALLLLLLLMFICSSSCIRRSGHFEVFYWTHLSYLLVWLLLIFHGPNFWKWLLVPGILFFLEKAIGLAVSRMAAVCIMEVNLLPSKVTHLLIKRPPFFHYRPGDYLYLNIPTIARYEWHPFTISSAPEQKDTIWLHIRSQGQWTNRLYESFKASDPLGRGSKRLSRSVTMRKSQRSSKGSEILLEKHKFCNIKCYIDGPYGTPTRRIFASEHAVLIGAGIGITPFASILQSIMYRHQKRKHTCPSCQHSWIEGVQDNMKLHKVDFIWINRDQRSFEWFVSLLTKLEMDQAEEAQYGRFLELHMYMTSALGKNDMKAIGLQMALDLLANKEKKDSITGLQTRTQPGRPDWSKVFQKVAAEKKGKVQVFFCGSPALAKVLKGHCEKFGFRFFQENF

[6] = test system: cell viability; assay: CytoTox-Glo cell viability assay; format: cell-based; settings: only at the highest concentration tested
[7] = biological target: T3, Nox2; assay: Cell-free Nox2 activity in lysed COS-Nox2 cells; format: biochemical; settings: 6.3 μM compound; COS-Nox2 cell lysate, 130 μM LiDS, 180 μM NADPH
How it was run: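 Cell-free system: COS-Nox2 cell lysate is preincubated with test compound for 15 min at 25 °C. Subunits are assembled with 130 μM LiDS, and the reaction is started with 180 μM NADPH. O2•− is measured as the initial linear rate of SOD-inhibitable cytochrome C reduction, in nmol O2•− per min per 10^7 cell equivalents.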

IC50 [1]: > 100 µM
SMILES: C=C(C)C[C@H]1[C@H]2c3c(Br)cccc3[C@H](CC2(C)C)N1S(C)(=O)=O [Compound 14a]

IC50 [2]: > 100 µM
SMILES: C=C(C)C[C@H]1[C@H]2c3c(-c4ccc(Cl)c(Cl)c4)cccc3[C@H](CC2(C)C)N1Cc1ccc2c(c1)OCO2 [Compound 12b]

IC50 [2]: > 100 µM
SMILES: C=C(C)C[C@H]1[C@H]2c3c(Br)cccc3[C@H](CC2(C)C)N1S(=O)(=O)c1ccc(F)cc1 [Compound 14b]

IC50 [3]: > 100 µM | IC50 [4]: > 100 µM
SMILES: C=C(C)C[C@@H]1N[C@H]2CC(C)(C)[C@@H]1c1c(-c3cccnc3)cccc12 [Compound 12d]

IC50 [2]: > 100 µM
SMILES: C=C(C)C[C@H]1[C@H]2c3c(Br)cccc3[C@H](CC2(C)C)N1Cc1ccnc2ccccc12 [Compound 11b]

Nox4 activity (in words) [2]: virtually no effect | Nox5 activity (in words) [5]: virtually no effect | Nox1 activity (in words) [1]: virtually no effect
SMILES: C=C(C)C[C@H]1[C@H]2c3c(Br)cccc3[C@H](CC2(C)C)N1CCCCC [Compound 11g]

IC50 [2]: > 100 µM
SMILES: C=C(C)C[C@H]1[C@H]2c3c(Br)cccc3[C@H](CC2(C)C)N1Cc1c[nH]c2ccccc12 [Compound 11c]

SMILES: C=C(C)C[C@@H]1N[C@H]2CC(C)(C)[C@@H]1c1ccccc12 [Compound 8]
IC50 [2]: > 100 µM | Activity in primary screen ([4]; UPCMLD library screen at 100, 50, 25, and 12.5 μM, L-012, COS-Nox2 cells): inactive

IC50 [2]: > 100 µM | Nox4 activity (in words) [2]: virtually no effect | Nox5 activity (in words) [5]: virtually no effect | Nox1 activity (in words) [1]: virtually no effect
SMILES: C=C(C)C[C@H]1[C@H]2c3c(Br)cccc3[C@H](CC2(C)C)N1Cc1cccs1 [Compound 11h]

SMILES: CC(C)C[C@@H]1N[C@H]2CC(C)(C)[C@@H]1c1c(Br)cccc12 [Compound 13]
Nox5 activity (in words) [5]: retained inhibitory activity | Nox1 activity (in words) [1]: retained inhibitory activity | Effect on cell viability [6]: effect on cell viability | Nox2 inhibitory activity (in words) ([4]; text summary of Table 1 (Amplex Red and L-012 assays)): retained inhibitory activity

SMILES: C=C(C)C[C@@H]1N[C@H]2CC(C)(C)[C@@H]1c1c(Br)cccc12 [Compound 7]
Effect on cell viability [6]: effect on cell viability | LiDS-stimulated O2•− generation [7]: almost non-stimulated levels
